Measured values: ChEMBL document CHEMBL1914454, “Novel N-linked aminopiperidine inhibitors of bacterial topoisomerase type II: broad-spectrum antibacterial agents with reduced hERG activity” (J Med Chem, 2011)
Values after ≈ are worked out from the molar mass of the structure shown.

What was measured:
[1] = system: Pseudomonas aeruginosa; test: Antibacterial activity against Pseudomonas aeruginosa PAO1 after 18 to 24 hrs by broth microdilution method; format: functional
How it was run: (§1)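 Broth microdilution following CLSI guidelines in Mueller Hinton broth. Compounds in DMSO, diluted to 2% DMSO final, 11 doubling dilutions from 64 to 0.06 μg/mL. Incubated at 35 °C for 18−24 h; growth read by absorbance at 620 nm.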

[2] = molecular target: Voltage-gated inwardly rectifying potassium channel KCNH2 (Homo sapiens, UniProt Q12809); test: Inhibition of human ERG by ionworks HT assay
Sequence of Voltage-gated inwardly rectifying potassium channel KCNH2 (Q12809 whole entry): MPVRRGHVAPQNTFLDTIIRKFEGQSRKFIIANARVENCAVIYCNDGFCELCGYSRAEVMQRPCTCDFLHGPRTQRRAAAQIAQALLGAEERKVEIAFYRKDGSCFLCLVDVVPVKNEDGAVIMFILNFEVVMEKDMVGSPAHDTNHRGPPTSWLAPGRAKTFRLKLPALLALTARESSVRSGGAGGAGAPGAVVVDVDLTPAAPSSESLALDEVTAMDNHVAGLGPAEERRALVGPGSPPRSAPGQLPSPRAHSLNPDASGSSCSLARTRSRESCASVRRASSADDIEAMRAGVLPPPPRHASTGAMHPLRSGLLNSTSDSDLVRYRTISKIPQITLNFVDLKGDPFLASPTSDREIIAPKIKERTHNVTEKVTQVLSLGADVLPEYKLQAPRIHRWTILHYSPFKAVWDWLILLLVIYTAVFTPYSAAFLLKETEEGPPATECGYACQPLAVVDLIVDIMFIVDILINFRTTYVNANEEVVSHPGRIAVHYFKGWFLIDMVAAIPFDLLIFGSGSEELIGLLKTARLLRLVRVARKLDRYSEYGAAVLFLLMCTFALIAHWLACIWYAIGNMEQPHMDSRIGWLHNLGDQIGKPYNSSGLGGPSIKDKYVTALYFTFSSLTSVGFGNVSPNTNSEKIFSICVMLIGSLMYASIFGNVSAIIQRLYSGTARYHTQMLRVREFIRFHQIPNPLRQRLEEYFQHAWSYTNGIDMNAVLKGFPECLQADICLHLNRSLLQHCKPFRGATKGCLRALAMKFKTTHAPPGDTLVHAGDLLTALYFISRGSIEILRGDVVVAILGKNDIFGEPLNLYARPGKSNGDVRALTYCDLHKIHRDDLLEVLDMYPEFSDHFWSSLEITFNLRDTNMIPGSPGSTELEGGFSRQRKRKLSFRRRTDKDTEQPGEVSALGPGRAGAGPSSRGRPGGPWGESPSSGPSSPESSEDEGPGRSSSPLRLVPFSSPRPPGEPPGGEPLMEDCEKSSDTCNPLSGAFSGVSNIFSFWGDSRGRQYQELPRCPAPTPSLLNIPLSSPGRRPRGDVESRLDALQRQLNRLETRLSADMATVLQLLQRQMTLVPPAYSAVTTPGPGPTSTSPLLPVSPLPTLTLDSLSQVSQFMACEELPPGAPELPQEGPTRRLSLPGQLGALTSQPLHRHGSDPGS

[3] = system: Escherichia coli; test: Antibacterial activity against Escherichia coli W3110 after 18 to 24 hrs by broth microdilution method; format: functional; settings: K-12 substr. W3110; how it was run: as §1
[4] = system: Staphylococcus aureus; test: Antibacterial activity against methicillin-susceptible Staphylococcus aureus after 18 to 24 hrs by broth microdilution method; format: functional; how it was run: as §1
[5] = Octanol-phosphate buffer partition coefficient, log D of the compound at pH 7.4 by LC/MS/UV analysis
[6] = system: Streptococcus pneumoniae; test: Antibacterial activity against penicillin-susceptible Streptococcus pneumoniae D39 after 18 to 24 hrs by broth microdilution method; format: functional
How it was run: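 CLSI broth microdilution in 2.2% (w/v) Mueller Hinton broth with 0.65% (v/v) lysed horse blood. Compounds diluted from DMSO to 2% DMSO final, 11 doubling dilutions from 64 to 0.06 μg/mL. Incubated at 35 °C for 18−24 h; read at 620 nm.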

[7] = Fraction unbound in human plasma at 10 uM after 16 hrs by equilibrium dialysis
[8] = Inhibition of Escherichia coli ATPase activity of topoisomerase 4 ParC/ParE subunit assessed as reduction in inorganic phosphate production after 24 hrs by ammonium molybdate/malachite-green based assay
How it was run: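 Each reaction contained 0.5 nM each of E. coli ParC and ParE, 0.16 mM ATP and 0.005 mg/mL sheared salmon sperm DNA in 20 mM Tris pH 8.0 with 50 mM ammonium acetate, 8.0 mM MgCl₂, 0.5 mM EDTA, 5 mM DTT, 2.5% glycerol and 0.005% Brij-35. Compound dilution series; 24 h at room temperature. Quenched with malachite green; absorbance read at 650 nm. IC50 is the mean of three replicate experiments.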

[9] = Volume of distribution in Wistar Han rat at 3 mg/kg, iv; format: ADME, organism-based; design: dose 3 mg/kg, route intravenous; settings: in vivo
How it was run: (§2)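 Groups of three Wistar Han rats got a 3 mg/kg iv bolus via a cannulated jugular vein. Serial whole-blood samples were taken at time intervals, and compound in plasma was quantified by LC–MS/MS. Parameters were estimated by a noncompartmental model.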

[10] = Clearance in Beagle dog at 3 mg/kg, iv; format: ADME, organism-based, Canis lupus familiaris; design: dose 3 mg/kg, route intravenous; settings: in vivo
How it was run: (§3)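 Plasma was sampled from 0 to 24 h and drug measured by LC–MS/MS. Parameters came from noncompartmental analysis.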

[11] = AUC in Beagle dog at 3 mg/kg, iv; format: ADME, organism-based, Canis lupus familiaris; design: dose 3 mg/kg, route intravenous; settings: plasma; how it was run: as §3
[12] = Half life in Beagle dog at 3 mg/kg, iv; format: ADME, organism-based, Canis lupus familiaris; design: dose 3 mg/kg, route intravenous; settings: in vivo; how it was run: as §3
[13] = Volume of distribution in Beagle dog at 3 mg/kg, iv; format: ADME, organism-based, Canis lupus familiaris; design: dose 3 mg/kg, route intravenous; settings: in vivo; how it was run: as §3
[14] = Clearance in Wistar Han rat at 3 mg/kg, iv; format: ADME, organism-based; design: dose 3 mg/kg, route intravenous; settings: in vivo; how it was run: as §2
[15] = AUC in Wistar Han rat at 3 mg/kg, iv; format: ADME, organism-based; design: dose 3 mg/kg, route intravenous; settings: plasma; how it was run: as §2
[16] = Half life in Wistar Han rat at 3 mg/kg, iv; format: ADME, organism-based; design: dose 3 mg/kg, route intravenous; settings: in vivo; how it was run: as §2
[17] = Oral bioavailability in Beagle dog at 10 mg/kg; format: ADME, organism-based, Canis lupus familiaris; settings: in vivo; how it was run: as §3

SMILES	MIC [1] [µg/mL]	IC50 [2] [nM]	MIC [3] [µg/mL]	MIC [4] [µg/mL]	logD ([5]; octanol/phosphate buffer)	MIC [6] [µg/mL]	fraction unbound at 16 h, 10 µM [7]	IC50 [8] [nM]	Vd [9] [L/kg]	clearance [10] [mL/min/kg]	AUC [11] [ng·h/mL]	half-life [12] [h]	Vd [13] [L/kg]	clearance [14] [mL/min/kg]	AUC [15] [ng·h/mL]	half-life [16] [h]	bioavailability [17] [%]	logD ([5]; octanol/water)
COc1ccc2c(c1)N(CCN1CCC(NCc3cc4c(cn3)OCCO4)CC1)C(=O)CO2	> 8	13000	1 (≈ 2.2 µM)	0.13 (≈ 0.286 µM)	1.24	0.25 (≈ 0.55 µM)	0.18	–	–	–	–	–	–	–	–	–	–	–
COc1ccc2nnc(=O)n(CCN3CCC(NCc4ccc5c(n4)NC(=O)CO5)CC3)c2c1	8 (≈ 17.2 µM)	–	2 (≈ 4.3 µM)	> 8	–	8 (≈ 17.2 µM)	–	26	–	–	–	–	–	–	–	–	–	–
N#Cc1ccc2c(c1)N(CCN1CCC(NCc3ccc4c(n3)NC(=O)CO4)CC1)C(=O)CO2	2 (≈ 4.32 µM)	–	0.25 (≈ 0.541 µM)	0.13 (≈ 0.281 µM)	0.24	0.5 (≈ 1.08 µM)	–	3.2	23	7.8	3090	166	61	66	640	5.8	64	–
COc1ccc2ncc(F)c(CCN3CCC(NCc4cc5c(cn4)OCCO5)CC3)c2n1	4 (≈ 8.82 µM)	–	0.13 (≈ 0.287 µM)	< 0.01	1.46	< 0.07	0.17	1.3	–	–	–	–	–	–	–	–	–	–
COc1ccc2ncc(F)c(CCN3CCC(NCc4ccc5c(n4)NC(=O)CO5)CC3)c2n1	1 (≈ 2.14 µM)	–	0.06 (≈ 0.129 µM)	0.02 (≈ 0.0429 µM)	1.78	0.03 (≈ 0.0643 µM)	0.06	0.6	–	–	–	–	–	–	–	–	–	–
COc1ccc2ncc(=O)n(CCN3CCC(NCc4cc5c(cn4)OCCO5)CC3)c2n1	4 (≈ 8.84 µM)	–	0.25 (≈ 0.552 µM)	0.02 (≈ 0.0442 µM)	0.83	0.03 (≈ 0.0663 µM)	0.47	1.5	–	–	–	–	–	–	–	–	–	–
COc1ccc2c(C)nc(=O)n(CCN3CCC(NCc4cc5c(cn4)OCCO5)CC3)c2c1	> 8	> 33000	> 8	2 (≈ 4.3 µM)	–	1 (≈ 2.15 µM)	–	82	–	–	–	–	–	–	–	–	–	0.29
O=C1COc2ccccc2N1CCN1CCC(NCc2cc3c(cn2)OCCO3)CC1	> 8	–	8 (≈ 18.8 µM)	2 (≈ 4.71 µM)	1.04	4 (≈ 9.42 µM)	0.26	100	–	–	–	–	–	–	–	–	–	–
COc1ncc2ncc(=O)n(CCN3CCC(NCc4cc5c(cn4)OCCO5)CC3)c2n1	> 8	81000	2 (≈ 4.41 µM)	0.25 (≈ 0.551 µM)	0.14	0.25 (≈ 0.551 µM)	0.96	28	–	–	–	–	–	–	–	–	–	–
COc1ccc2c(c1)N(CCN1CCC(NCc3ccc4c(n3)NC(=O)CO4)CC1)C(=O)OC2	4 (≈ 8.56 µM)	42000	0.5 (≈ 1.07 µM)	1 (≈ 2.14 µM)	0.5	0.5 (≈ 1.07 µM)	0.26	4.4	–	–	–	–	–	–	–	–	–	–
